# Source: PubChem
# UPR CHOP act: activators of apoptotic arm of unfolded protein response (CHOP); CHO-CHOP luciferase reporter, UPR activation, luminescence; percent of tunicamycin response over DMSO baseline; activation, % at 10 µM; 330,000 compounds, 0.34% hits;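 active = at 10 µM dose, activation of 40% or more, normalized to positive control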;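 also: 100% = tunicamycin at 10 µg/mL and 0% = DMSO alone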
#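 System: CHO CHOP reporter cells. Amount: 500 cells per well. Buffer or medium: F12 medium, 10% FBS. Compound dosing: one dose, 10 µM in 0.5% DMSO. Incubation: 6 h compound exposure at 37 °C after overnight seeding. Technique: Steady-Glo luciferase luminescence. Benchmarks: tunicamycin and DMSO controls.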
# 697 NFkB inh: inhibitors of the PMA/ionomycin-induced NF-kB reporter in 697 B cells; 697 B-cell NF-kB luciferase reporter, 16 h; inhibition, % at 4 µM; 330,000 compounds, 0.33% hits; in the data active = inhibition above about 35%
# CHOP inh: blocks CHOP induction under ER stress | 220,000 compounds, 3.8% hits | CHO-K1 CHOP-promoter luciferase, tunicamycin-induced, 15-18 h | inhibition, % at 10 µM | AID 2732;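 active = compounds that reduced the stress-induced luciferase reporter signal by more than about 70% of percent inhibition, limit read from the data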;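 also: 0% = tunicamycin plus vehicle and 100% = wells without tunicamycin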
# UPR XBP1 act: activators of adaptive arm of unfolded protein response (XBP1); CHO-XBP1 luciferase reporter, IRE1-XBP1 UPR activation, luminescence; percent of tunicamycin response, DMSO as zero; 330,000 compounds, 0.33% hits; activation, % at 20 µM;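 active = versus positive control, 20 µM dose yields 30% or more activation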;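 also: 100% = tunicamycin at 10 µg/mL and 0% = DMSO only wells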
#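 Material: IRE1-XBP1 luciferase reporter CHO line / Quantity: one thousand reporter cells per well / Buffer or medium: F12 with 10% serum / Compound: 20 µM single concentration, DMSO 1% / Times: 6 h treatment, 37 °C / Detection: Steady-Glo luciferase glow luminescence, 10 min after reagent addition / Benchmarks: tunicamycin high, DMSO low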
# Jurkat NFkB inh: lowers PMA/ionomycin-induced NF-kB signal in Jurkat cells. PMA/ionomycin-induced NF-kB luciferase reporter, luminescence. inhibition, % at 4 µM. 330,000 compounds, 0.53% hits; in the data active = inhibition above about 50%
# The depositor's hits bear a star; . = no result given. This excerpt belongs to a sample that is enriched for hits.
SMILES,UPR CHOP act,697 NFkB inh,CHOP inh,UPR XBP1 act,Jurkat NFkB inh
Cc1nnc(SC(C)C(=O)Nc2c(C)n(C)n(-c3ccccc3)c2=O)n1N (stereo not given),-0.9,-17.2,4.3,-0.8,-8.1
COc1ccc(C2CC(=O)Oc3cc(OC)c(OC)c(OC)c32)cc1 (stereo not given),1.7,9.9,.,0.4,.
Cc1ccc(NC(=O)COC(=O)c2ccccc2Nc2ccccc2)cc1,0.4,17.7,76.9*,-1.2,10.2
O=C1CN(c2nc(-c3ccccc3)c3ccccc3n2)c2ccccc2N1,1.6,-0.6,77.5*,-0.3,14.6
O=[N+]([O-])c1ccc(N2CCN(S(=O)(=O)c3ccc4ccccc4c3)CC2)cc1NCC1CCCO1 (stereo not given),-1.3,-17.2,33.9,3.9,8.9
O=C1CCn2nc(-c3ccc(Cl)cc3)cc2N1,3.7,-47.0,22.0,5.6,-72.4
CC(=O)Nc1ccc(NC(=O)c2ccc(NS(=O)(=O)c3cc(C(C)(C)C)cc(C)c3C)cc2)cc1,1.0,16.5,76.4*,-2.0,6.9
CCOc1ccc(CC(=O)NNC(=S)NC)cc1Br,-1.4,1.3,12.0,-3.8,-9.0
CC(SC1=NCCS1)C(=O)Nc1nnc(-c2ccc(Cl)cc2)s1 (stereo not given),9.8,-35.9,87.3*,-3.5,-10.1
O=C(Nc1ccc(Cl)cc1)OC(CN1CCCCC1)C(F)(F)F (stereo not given),-1.8,19.5,74.2*,-1.2,-7.2
Cc1ccc(OCC(=O)Nc2cccc(S(=O)(=O)N3CCCCCC3)c2)cc1C,-0.2,-9.3,.,-1.9,-16.1
O=C(Nc1ccc(OCC(F)(F)C(F)F)c(C(F)(F)F)c1)c1ccccc1O,15.9,-37.9,108.5*,5.5,-18.6
Cc1cc2c(cc1C)CSC(c1ccccc1OC(=O)C(C)(C)C)SC2,0.8,20.0,-19.5,-2.3,7.5
CCOP(=O)(OCC)c1nc(-c2cccc3ccccc23)oc1NCc1ccccc1,-1.2,17.1,77.4*,0.7,9.3
COc1ccccc1N1CCN(C(c2cc3cc(C)ccc3[nH]c2=O)c2nnnn2C2CCCC2)CC1 (stereo not given),2.0,26.9,90.5*,2.6,17.9
COC(=O)c1ccc(Oc2nc(N3CCCCC3)nc(N3CCOCC3)n2)cc1,2.0,0.8,70.5*,-5.5,15.6
COc1cc(NC(=O)CSc2nnc3c(n2)[nH]c2ccc(S(=O)(=O)NC(C)C)cc23)cc(OC)c1OC,-1.4,6.4,-1.5,-0.6,2.2
CC(C)CSc1nc2c(c(=O)[nH]c(=O)n2C)n1CC(O)COc1cccc2ccccc12 (stereo not given),.,.,79.6*,.,.
Cn1c(C(C#N)C(=O)Cc2cccc3ccccc23)nc2ccccc21 (stereo not given),-3.2,6.9,74.6*,0.8,1.4
COc1cccc(OCC(=O)NNC(=O)c2ccc(-c3ccccc3)cc2)c1,-0.3,8.0,80.2*,1.3,-10.0
CC[C@@H](C)[C@H](CNC)NC[C@@H](Cc1cccc2ccccc12)NCCc1cccc(C(F)(F)F)c1,34.3,9.1,.,7.6,25.2
Cc1cc2c(cc1C)CN(c1ccccc1)C2,2.4,-140.6,-0.6,-3.2,-84.1
Cc1ccc(-c2nc(S(=O)(=O)c3ccc(F)cc3)c(SCC(=O)NCC3CCCO3)o2)cc1 (stereo not given),-0.5,0.6,70.2*,0.3,-4.1
CCc1ccc2[nH]c(=O)c(CN(Cc3ccccc3OC)Cc3nnnn3Cc3ccco3)cc2c1,6.8,-1.7,73.5*,0.3,-5.8
C=CCn1c(SCc2c(F)cccc2Cl)nnc1-c1ccco1,2.5,-2.5,14.6,1.9,-5.1
SMILES,UPR CHOP act,697 NFkB inh,CHOP inh,UPR XBP1 act,Jurkat NFkB inh
Cc1ccc(Oc2ccc(-c3nc(N)nc(N)n3)cc2)cc1C,2.2,-43.3,88.5*,-1.2,-8.8
Clc1ccc(CSc2nnc(CNc3cccc(Cl)c3)o2)cc1,-2.8,15.5,93.1*,-1.2,11.3
COc1ccc(C(=O)NCC(=O)N/N=C(\C)c2ccco2)cc1OC,-0.5,-7.8,-4.0,2.0,0.3
O=C(NCc1ccco1)c1ccc(Cn2c(=O)c3sccc3n(Cc3cccc(F)c3)c2=O)cc1,-0.7,-2.6,72.2*,-0.8,9.2
CC(=O)Nc1ccc(NC(=O)c2cccc3ccccc23)cc1,3.2,-11.3,.,-3.0,-0.2
COc1ccc(SC[C@H](C)CN2CC[C@H](C(C)(C)C)CCC2=O)cc1,1.0,-1.4,.,-0.9,-20.3
Cc1ccc(C(=O)Nc2cccnc2N2CCN(C)CC2)cc1,-0.5,21.0,-8.4,-1.0,-3.7
CN1CCN(C(=S)c2cn(Cc3ccccc3F)c3ccccc23)CC1,1.9,-13.9,10.4,-4.9,-20.8
c1ccc(-c2nc(-n3nc4ccccc4n3)nc3ccccc23)cc1,-2.0,16.9,73.9*,15.5,1.4
Cc1ccc(CSc2nc3c(c(=O)[nH]c(=O)n3C)n2CCC(C)C)cc1,-0.7,-9.7,106.0*,7.0,0.7
O=C(CSc1nnc(CNc2cccc(Cl)c2)o1)OC1CCCCC1,-1.2,-1.0,80.1*,1.3,-2.3
COc1ccc(CCN2CC(C(=O)NCCc3cccnc3)CCC2=O)cc1 (stereo not given),1.8,14.0,.,-4.2,-3.3
CC(=O)N1c2ccc3ccccc3c2C(C)CC12CCCCC2 (stereo not given),1.3,13.9,70.1*,3.5,14.9
O=C(c1ccncc1)N1CCN(S(=O)(=O)c2ccccc2Br)CC1,1.0,15.2,.,-2.7,13.3
Cc1ccc(C)c(-n2cc(CN3CCCN(C=O)CC3)c(-c3ccccc3)n2)c1,1.6,-8.9,18.2,0.2,-1.2
O=C(CCN1C(=O)C2CCCCC2C1=O)Nc1nc2c(F)cc(F)cc2s1 (stereo not given),4.3,-75.3,.,0.8,-46.0
Cc1ccc2nc(Cl)c(/C=N/NC(=O)[C@H]3C[C@@H]3c3ccccc3)cc2c1,0.7,10.1,73.6*,2.9,10.0
CCNc1ccc(Br)cc(C(=O)/C=C/c2ccc(Cl)cc2Cl)c1=O,10.0,-3.0,76.0*,0.4,-11.5
CCOc1ccc(-c2cc(NC(=O)Cn3ncc4c3-c3ccccc3OC4)on2)cc1OCC,-0.1,16.0,99.7*,-2.4,-4.9
CCOc1ccc(C(c2c(NC(=O)c3ccccc3)sc(C)c2C)N2CCN(CCO)CC2)cc1 (stereo not given),2.4,22.6,83.4*,2.8,-2.1
O=C(Nc1ccccc1)c1cc2ccccc2o1,0.6,14.5,15.6,-4.3,-148.1
Cc1ccc2cc(CN(Cc3ccc(F)cc3)Cc3nnnn3C3CCCC3)c(=O)[nH]c2c1,-1.0,17.1,83.8*,-2.9,-1.6
CCCC(C)C(=O)OCC(=O)Nc1ccc(Br)cc1 (stereo not given),0.3,5.2,31.3,4.2,-2.2
Cc1cc(C(=O)COC(=O)c2cccnc2Cl)c(C)n1CC1CCCO1 (stereo not given),-8.5,-144.9,79.8*,-13.9,-89.7
